Active and inactive are the calls of the source. No cut-off for these calls is given here.

The subject of data set [1] is Ebolavirus. The data set can be described thus: Antiviral activity against Ebolavirus H. sapiens-wt/1995/Kikwit-9510621 infected in human HeLa cells assessed as inhibition of viral infection at 2 uM treated for 2 hrs after viral infection and measured after 24 hrs by EboV GP immunostaining based high content imaging analysis. The data set is classed as functional, organism-based.

Data set [2] relates to HeLa. The data set can be described thus: Induction of lysosomotropism in human HeLa cells infected with Ebolavirus assessed as increase in fluorescence intensity of acid compartments at 2 uM for 1 hr by Lysosensor DND189 staining based assay. The data set is classed as functional, cell-based. Summed up: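 HeLa cells were pretreated 1 h with compound (Bafilomycin A1 at 0.01 μM as acidification control), then stained with LysoSensor DND 189 for 10 min and washed. Live imaging at Ex/Em 443/505 nm. Fluorescence intensity per area was quantified by image analysis. Eight wells per point, about 3000 cells/well, mean ± SD, three independent experiments.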

In data set [3] the test system is Ebolavirus. Nature of the data set: Antiviral activity against Ebolavirus H. sapiens-wt/1995/Kikwit-9510621 infected in HFF assessed as inhibition of viral infection pretreated for 2 hrs followed by viral infection and measured after 48 hrs by EboV GP immunostaining based high content imaging analysis. The data set is classed as functional, organism-based. The conditions noted are these: Orthoebolavirus.

Data set [4] concerns the target Procathepsin L (Homo sapiens) (UniProt P07711). The data set can be described thus: Inhibition of cathepsin L activity in human HeLa cells at 2 uM after 6 hrs by HCA. The data set is classed as cell-based.
A short description of data set [5]: Toxicity in 6 hrs post fertilized zebrafish embryo assessed as teratogenic effect by measuring malformation of notochord up to 50 uM up to 120 hrs post fertilization by inverted microscopic method. The data set is classed as tissue-based, Danio rerio. Conditions: in vivo.
Data set [6] can be described thus: Toxicity in 6 hrs post fertilized zebrafish embryo assessed as tail detachment up to 50 uM up to 120 hrs post fertilization by inverted microscopic method. More on the design: species or system Danio rerio. The conditions noted are these: in vivo.
In data set [7] the test system is Ebolavirus. The data set can be described thus: Antiviral activity against Ebolavirus infected in mouse assessed as protection against viral infection at 10 mg/kg/day relative to control. The data set is classed as functional.
Data set [8] can be described thus: Selectivity index, ratio of CC50 for HFF to EC50 for Ebolavirus H. sapiens-wt/1995/Kikwit-9510621 infected in human HeLa cells. The data set is classed as toxicity, cell-based. The conditions noted are these: read-out: Ratio CC50/EC50.
The nature of data set [9]: Toxicity in 6 hrs post fertilized zebrafish embryo assessed as lethal effect on egg coagulation up to 50 uM up to 120 hrs post fertilization by inverted microscopic method. More on the design: species or system Danio rerio. Conditions: in vivo.
Data set [10] in a line: Selectivity index, ratio of toxic concentration for hepatotoxicity in transgenic l-fabp:EGFP zebrafish embryo to EC50 for Ebolavirus H. sapiens-wt/1995/Kikwit-9510621. The data set is classed as toxicity. Conditions: read-out: Selectivity Index.
Data set [11] can be described thus: Myelotoxicity in 6 hrs post fertilized transgenic mpx:GFP zebrafish embryo assessed as reduction in neutrophil occurrence up to 20 uM measured at 72 hrs hrs post fertilization by fluorescence assay. More on the design: species or system Danio rerio. Summed up:
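Tg(mpx:GFP) zebrafish embryos with GFP-labelled neutrophils were treated with compound. At 72 hpf, neutrophil fluorescence of the whole embryo and neutrophil occurrence were assessed.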

The nature of data set [12]: Hepatotoxicity in 6 hrs post fertilized transgenic l-fabp:EGFP zebrafish embryo assessed as change in liver area index up to 40 uM up to 120 hrs post fertilization by fluorescence assay. The data set is classed as toxicity, Danio rerio. The conditions noted are these: in vivo. The essentials:
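Tg(l-fabp:EGFP) zebrafish embryos exposed from 6 hpf. At 120 hpf, liver area index (liver area/lateral body area) and liver fluorescence assessed by in vivo imaging.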

Data set [13] in a line: Toxicity in 6 hrs post fertilized zebrafish embryo assessed as teratogenic effect by measuring malformation of eyes up to 50 uM up to 120 hrs post fertilization by inverted microscopic method. More on the design: species or system Danio rerio. Conditions: in vivo.
Data set [14] is described as follows: Selectivity index, ratio of LC50 for toxicity in transgenic zebrafish embryo assessed as mortality to EC50 for Ebolavirus H. sapiens-wt/1995/Kikwit-9510621. The conditions noted are these: read-out: Selectivity Index.
Data set [15] in a line: Toxicity in 6 hrs post fertilized zebrafish embryo assessed as teratogenic effect by measuring yolk edema up to 50 uM up to 120 hrs post fertilization by inverted microscopic method. The conditions noted are these: in vivo. More on the design: species or system Danio rerio.
Data set [16] relates to Zaire ebolavirus. Nature of the data set: Antiviral activity against Ebolavirus Mayinga infected in Balb/c mouse assessed as protection against viral infection at 1 to 5 mg/kg, ip administered 2 hrs prior to viral infection daily for 6 days and measured for 14 days relative to control. The data set is classed as functional, 1976.
Data set [17] can be described thus: Toxicity in Balb/c mouse infected with Ebolavirus Mayinga assessed as weight loss at 1 to 10 mg/kg, ip administered 2 hrs prior to viral infection daily for 6 days and measured for 14 days. The data set is classed as organism-based. The conditions noted are these: in vivo, 336 h.
The nature of data set [18]: Clearance in mouse liver microsomes after 1 hr. Conditions: read-out: CLH. The data set is classed as ADME, Microsome. The essentials:
(§1)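 Substrate depletion with mouse or human liver microsomes, 1 h at 37 °C. Clearance (μL/min/mg) and half-life derived.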
(Liver microsomes are a subcellular fraction often used to study metabolism.)

Data set [19] in a line: Solubility of the compound in deionized water. The data set is classed as physicochemical.
Data set [20] can be described thus: Drug metabolism in C57Bl/6 mouse assessed as oxygenation metabolite formation at 20 mg/kg/day, ip qd for 7 days measured at 24 hrs post last dose by UHPLC/MS analysis. The data set is classed as ADME, organism-based. The conditions noted are these: in vivo. Summed up:
(§2)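 Serum from two mice dosed 20 mg/kg/day i.p. taken 24 h after the last dose. Compound quantified by UHPLC/MS and screened for M+2, M+16, M-2 and M+32 products or combinations.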

The nature of data set [21]: Stability in plasma (unknown origin) after 1 hr at 37 degC. The data set is classed as ADME, cell-free. The conditions noted are these: read-out: Stability. The essentials: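 Compound was incubated in plasma for 1 h at 37 °C, and the percent remaining was reported.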
Data set [22] deals with Zaire ebolavirus. Nature of the data set: Antiviral activity against VSV pseudotyped Ebolavirus Mayinga expressing GFP infected in human HeLa cells assessed as inhibition of viral infection up to 50 uM pre-incubated for 2 hrs followed by viral infection and measured after 8 hrs by high content imaging analysis. The conditions noted are these: 1976. The data set is classed as functional, organism-based. Summed up:
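HeLa cells pretreated 2 h with compound, then infected with rVSV-EBOV-GP-GFP (8 h) or VSV-GFP (6 h), and stained with Cell Mask Deep Red. Relative inhibition = 1 minus (% GFP-expressing cells normalised to mock). Mean ± SD of three replicates, representative of three independent experiments.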

Another data set concerns the target Cytochrome P450 2D6 (Homo sapiens, UniProt P10635). The data set can be described thus: Inhibition of CYP2D6 (unknown origin) using 3-(2-(N, N-Diethyl-N-methylamino)ethyl)-7-Methoxy-4-Methylcoumarin as substrate. The data set is classed as ADME. Conditions: read-out: INH. Summed up:
(§3)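 CYP IC50 was taken from the net fluorescent signal after incubation at 37 °C for a set time with active cytochrome P450 enzyme and a fluorescent probe substrate.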

A further data set concerns the target Cytochrome P450 2C19 (Homo sapiens, UniProt P33261). The data set can be described thus: Inhibition of CYP2C19 (unknown origin) using CEC as substrate. The data set is classed as ADME. The essentials: as §3
Data set [23] is described as follows: Drug metabolism in C57Bl/6 mouse assessed as dehydrogenation metabolite formation at 20 mg/kg/day, ip qd for 7 days measured at 24 hrs post last dose by UHPLC/MS analysis. The data set is classed as ADME, organism-based. Conditions: in vivo. Summed up: as §2
Data set [24] relates to Zaire ebolavirus. Nature of the data set: Antiviral activity against Ebolavirus Mayinga infected in ip dosed Balb/c mouse assessed as protection against viral infection administered 2 hrs prior to viral infection daily for 6 days and measured for 14 days. The data set is classed as functional, organism-based. The conditions noted are these: 1976.
The subject of data set [25] is HeLa. Nature of the data set: Induction of lysosome suppression in human HeLa cells assessed as vesicular compartment expansion pretreated for 2 hrs followed by VSV pseudotyped EBOV-GP-GFP infection for 2 to 6 hrs by uranyl acetate staining based transmission electron microscopic method. The data set is classed as functional, subcellular. The essentials: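 HeLa cells mock-treated or treated 2 h with compound, then left uninfected or infected with rVSV-EBOV-GP-GFP for 2 h or 6 h. Processed for transmission electron microscopy to examine vesicular compartments.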

A short description of data set [26]: Half life in mouse liver microsomes. The data set is classed as ADME, Microsome. Summed up: as §1

Procathepsin L (Homo sapiens), sequence (P07711 114-333 limits assumed): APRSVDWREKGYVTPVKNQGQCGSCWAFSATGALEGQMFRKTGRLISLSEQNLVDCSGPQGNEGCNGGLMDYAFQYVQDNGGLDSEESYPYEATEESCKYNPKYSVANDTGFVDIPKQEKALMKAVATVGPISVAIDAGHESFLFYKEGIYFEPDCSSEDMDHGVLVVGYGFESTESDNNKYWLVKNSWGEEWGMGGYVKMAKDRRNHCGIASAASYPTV
Cytochrome P450 2D6, sequence (P10635 whole entry): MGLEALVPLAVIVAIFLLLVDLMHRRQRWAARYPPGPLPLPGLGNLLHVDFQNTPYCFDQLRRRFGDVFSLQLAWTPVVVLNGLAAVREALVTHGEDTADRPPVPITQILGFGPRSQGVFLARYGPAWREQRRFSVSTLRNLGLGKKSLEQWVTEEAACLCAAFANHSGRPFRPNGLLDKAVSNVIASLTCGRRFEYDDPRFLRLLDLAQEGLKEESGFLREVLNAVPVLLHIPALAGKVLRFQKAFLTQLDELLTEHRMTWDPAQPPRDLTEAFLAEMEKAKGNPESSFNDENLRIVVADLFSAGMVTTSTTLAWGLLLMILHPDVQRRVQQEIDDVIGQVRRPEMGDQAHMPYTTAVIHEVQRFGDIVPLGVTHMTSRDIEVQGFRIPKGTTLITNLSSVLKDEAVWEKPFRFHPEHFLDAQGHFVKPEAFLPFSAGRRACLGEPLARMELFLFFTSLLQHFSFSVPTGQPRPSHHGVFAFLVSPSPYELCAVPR
Cytochrome P450 2C19, sequence (P33261 whole entry): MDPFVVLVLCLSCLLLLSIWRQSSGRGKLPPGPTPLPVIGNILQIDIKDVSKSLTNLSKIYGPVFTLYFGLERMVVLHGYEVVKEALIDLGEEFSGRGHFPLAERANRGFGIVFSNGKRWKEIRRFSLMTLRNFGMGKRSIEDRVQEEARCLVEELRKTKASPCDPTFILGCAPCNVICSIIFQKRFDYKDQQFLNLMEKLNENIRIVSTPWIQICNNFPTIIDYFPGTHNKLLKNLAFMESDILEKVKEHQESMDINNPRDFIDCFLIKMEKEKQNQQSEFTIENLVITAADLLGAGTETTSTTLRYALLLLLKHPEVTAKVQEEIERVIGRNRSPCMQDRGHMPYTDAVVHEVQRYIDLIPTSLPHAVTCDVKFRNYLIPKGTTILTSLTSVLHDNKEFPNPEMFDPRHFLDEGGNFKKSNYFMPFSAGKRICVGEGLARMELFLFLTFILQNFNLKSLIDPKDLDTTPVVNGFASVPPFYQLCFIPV

As for `Cl.Cl.Cl.Cl.c1cc(NCCN2CCOCC2)c2ccc3c(ccc4c(NCCN5CCOCC5)ccnc43)c2n1`, the outcome in the data set with Ebolavirus [1] was inactive. In the data set on HeLa [2], the result was Active. For the same compound, in the data set on Ebolavirus [3], the EC50 (usually the concentration at which the effect is half-maximal) stood at 550 nM. Moreover, in the data set on Ebolavirus [3], the EC90 (usually the concentration needed for an effect of 90%) was found to be 1360 nM. The inhibition result in data set [4] was “Active”. For the same compound, the Activity entry in data set [5] is recorded as “Non-Toxic”; in data set [6], “Non-Toxic”; in the data set on Ebolavirus [7], 90%; in data set [9] it was “Non-Toxic”; in data set [11] it was “Non-Toxic”; in [12] it was “Non-Toxic”. Further, the Activity result in [13] and in [15] was “Non-Toxic” throughout. For the same compound, the selectivity ratio was more than 36.5 in data set [8], 103 in [10] and 70 to 100 in data set [14].
Take `Cl.Cl.Cl.Cl.c1cc(NCCCCN2CCOCC2)c2ccc3c(ccc4c(NCCN5CCOCC5)ccnc43)c2n1`: the outcome in the data set on Ebolavirus [1] was inactive. For the same compound, the Activity is on record as 50% in the data set on Zaire ebolavirus [16]; “Non-Toxic” in [17]; “Non-Toxic” in [5]; “Non-Toxic” in data set [6]; “Non-Toxic” in data set [9]; “Non-Toxic” in [13]. Besides, the Activity entry with Zaire ebolavirus [24] was “Dose-dependent effect”; in [15] it was “Non-Toxic”. The outcome in the data set with HeLa [2], in the data set on Zaire ebolavirus [22] and in the data set with HeLa [25] was Active. Besides, the EC50 in the data set with Ebolavirus [3] came to 210 nM. For the same compound, the EC90 in the data set with Ebolavirus [3] came out at 780 nM. In addition, in [4], the inhibition entry was “Active”. The microsomal CLint in data set [18] was 22.3 µL/min/mg. Besides, the solubility (commonly the concentration that dissolves in the medium under given conditions) in data set [19] was not below 25 mg/mL. The Drug metabolism entry in data set [20] and in [23] was “Metabolite_Notdetected” in each case. Also, the selectivity ratio was 11.2 in [8], 73 in [10] and 70 to 100 in data set [14]. The remaining at 1 h in data set [21] amounted to 60%. Also, at Cytochrome P450 2D6, the IC50 is more than 10000 nM. On Cytochrome P450 2C19, this compound had an INH of more than 10 µM. Besides, the half-life (in general, how long it takes for the measured level to halve) in data set [26] worked out at 1.03 h.

Values taken from ChEMBL document CHEMBL4330057, “Second generation of diazachrysenes: Protection of Ebola virus infected mice and mechanism of action” (Eur J Med Chem, 2019).
